Reference: ChEMBL document CHEMBL1127604 (J Med Chem, 1994)

Legend:
[1] = biological target: T1, 5-hydroxytryptamine receptor 1D (Rattus norvegicus, UniProt P28565); experiment: Inhibition of forskolin stimulated adenylate cyclase at 5-hydroxytryptamine 1D receptor; type: functional
[2] = biological target: T2, 5-hydroxytryptamine receptor 1A (Rattus norvegicus, UniProt P19327); experiment: Inhibition of forskolin stimulated adenylate cyclase at 5-hydroxytryptamine 1A receptor; type: functional
T2 sequence (P19327 whole entry): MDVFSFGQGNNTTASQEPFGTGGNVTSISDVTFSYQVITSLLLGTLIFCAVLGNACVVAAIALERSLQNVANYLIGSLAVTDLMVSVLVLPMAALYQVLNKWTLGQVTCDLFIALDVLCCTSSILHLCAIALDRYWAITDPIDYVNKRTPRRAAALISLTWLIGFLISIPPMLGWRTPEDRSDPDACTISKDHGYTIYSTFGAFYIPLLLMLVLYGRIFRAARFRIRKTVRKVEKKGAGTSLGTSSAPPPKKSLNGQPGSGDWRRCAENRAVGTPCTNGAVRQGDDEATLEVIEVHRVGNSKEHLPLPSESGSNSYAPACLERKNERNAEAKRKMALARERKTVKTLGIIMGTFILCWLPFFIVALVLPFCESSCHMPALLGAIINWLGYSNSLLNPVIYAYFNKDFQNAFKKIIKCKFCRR

[3] = Selectivity value is the ratio between EC50 values of 5-HT1A and 5-HT1D receptors
[4] = biological target: T1, 5-hydroxytryptamine receptor 1D; experiment: Binding affinity was measured against serotonin 5-hydroxytryptamine 1D receptor
Procedure, shortened: (§1)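 Radioligand binding at 5-HT1A and 5-HT1D receptors, run by the group's earlier published protocol. Each value is the arithmetic mean of at least three independent determinations.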

[5] = biological target: T2, 5-hydroxytryptamine receptor 1A; experiment: Binding affinity was measured against serotonin 5-hydroxytryptamine 1A receptor; procedure, shortened: as §1
[6] = Selectivity value is the ratio between IC50 values of 5-HT1A and 5-HT1D receptors

T1 sequence (P28565 whole entry): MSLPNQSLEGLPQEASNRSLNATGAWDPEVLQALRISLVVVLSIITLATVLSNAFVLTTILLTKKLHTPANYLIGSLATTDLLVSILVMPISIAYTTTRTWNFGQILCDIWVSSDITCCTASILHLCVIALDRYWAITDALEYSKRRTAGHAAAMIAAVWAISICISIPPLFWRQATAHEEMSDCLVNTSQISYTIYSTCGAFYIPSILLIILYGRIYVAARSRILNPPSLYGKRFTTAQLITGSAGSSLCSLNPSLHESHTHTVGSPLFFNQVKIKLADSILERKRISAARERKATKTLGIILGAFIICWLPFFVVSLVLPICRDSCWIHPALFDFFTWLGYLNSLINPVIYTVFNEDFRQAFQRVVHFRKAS

Structure (SMILES)	EC50 [1] [µM]	EC50 [2] [µM]	Selectivity [3]	IC50 [4] [µM]	IC50 [5] [µM]	Selectivity [6]
CN1CCC[C@@H]1Cc1c[nH]c2ccc(Nc3ncccc3[N+](=O)[O-])cc12	0.0013	0.047	36	0.0031	0.033	11
O=[N+]([O-])c1cccnc1Nc1ccc2[nH]cc(C[C@H]3CCCN3)c2c1	0.0013	0.22	170	0.0062	0.12	19
CN1CCC(c2c[nH]c3ccc(Nc4ncccc4[N+](=O)[O-])cc23)C1 (stereo unspecified)	0.002	0.885	440	0.015	0.32	21
CNS(=O)(=O)Cc1ccc2[nH]cc(CCN(C)C)c2c1	–	1.3	–	–	0.64	–
CN(C)CCc1c[nH]c2ccc(Nc3ncccc3[N+](=O)[O-])cc12	0.002	0.17	85	0.01	0.073	7
